The subject of one experiment is Bacillus subtilis. Briefly: Antibacterial activity against Bacillus subtilis MTCC 441 assessed as growth inhibition after overnight incubation by NCCLS broth microdilution method. It counts as functional. An outline of the steps: (§1)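 Broth microdilution per NCCLS in Mueller Hinton broth, compounds diluted in DMSO. Primary screen at 500, 250 and 200 µg/mL; actives retested at 100, 62.5, 50, 25 and 12.5 µg/mL. Tubes incubated overnight at 37 °C. […] Non-growing tubes subcultured overnight at 37 °C to judge bacteriostatic versus bactericidal action.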
(Broth dilution looks for growth in wells or tubes with falling amounts of substance.)

The subject of experiment [1] is Mycobacterium tuberculosis. Kind of experiment: Antitubercular activity against Mycobacterium tuberculosis H37Rv assessed as growth inhibition at 250 ug/mL after 12 to 28 days by Lowenstein-Jensen method relative to control. It counts as functional. The conditions noted are these: read-out: GI. In outline: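 Modified Lowenstein-Jensen method. Compound at 250 in DMSO added to liquid L-J medium, then sterilized by inspissation and incubated 24 h at 37 °C. Streaked with H37Rv harvested in 0.85% saline (5 × 10⁴ bacilli/tube) and incubated at 37 °C. Colonies read at 12, 22 and 28 days versus drug-free control; no colonies or <20 colonies scored as inhibition.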

Another experiment concerns Vibrio cholerae. Kind of experiment: Antibacterial activity against Vibrio cholerae MTCC 3906 assessed as growth inhibition after overnight incubation by NCCLS broth microdilution method. It counts as functional.
In another experiment the test system is Clostridium tetani. Kind of experiment: Antibacterial activity against Clostridium tetani MTCC 449 assessed as growth inhibition after overnight incubation by NCCLS broth microdilution method. It counts as functional.
A further experiment deals with Aspergillus fumigatus. Kind of experiment: Antifungal activity against Aspergillus fumigatus MTCC 3008 assessed as growth inhibition after overnight incubation by NCCLS broth microdilution method. It counts as functional. An outline of the steps:
as §1

A further experiment deals with Escherichia coli. Kind of experiment: Antibacterial activity against Escherichia coli MTCC 443 assessed as growth inhibition after overnight incubation by NCCLS broth microdilution method. It counts as functional. In outline:
as §1

In the next experiment the test system is Streptococcus pneumoniae. Briefly: Antibacterial activity against Streptococcus pneumoniae MTCC 1936 assessed as growth inhibition after overnight incubation by NCCLS broth microdilution method. It counts as functional. An outline of the steps:
as §1

The subject of the next experiment is Candida albicans. Briefly: Antifungal activity against Candida albicans MTCC 227 assessed as growth inhibition after overnight incubation by NCCLS broth microdilution method. It counts as functional. An outline of the steps: as §1
In the next experiment the test system is Salmonella typhi. Briefly: Antibacterial activity against Salmonella typhi MTCC 98 assessed as growth inhibition after overnight incubation by NCCLS broth microdilution method. It counts as functional, Salmonella enterica subsp. enterica serovar Typhi. The conditions noted are these: Salmonella enterica.
Experiment [2] can be described thus: Antioxidant activity of the compound assessed as ascorbic acid equivalent of ferric tripyridyl triazine reducing activity at 200 ug/mL after 15 mins by FRAP assay. It counts as functional. In outline: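 FRAP, modified Benzie and Strain method. Fe(III)-TPTZ reagent made with TPTZ in 40 mM HCl, FeCl3 solution and acetate buffer pH 3.6. 200 µL sample solution mixed with 3 mL reagent and held 15 min at 37 °C. Fe(II)-TPTZ read at 593 nm against an ascorbic acid standard, expressed as ascorbic acid equivalents (mmol/100 g compound).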

The structures appear in SMILES notation. Values after ≈ are worked out from the molar mass of the structure shown.

`N#CC1=C(N)N(c2cc(F)ccc2F)C2=C(C(=O)CCC2)C1c1cc2ccccc2nc1Oc1ccc(C#N)cc1` (stereo not given): the MIC is 100 µg/mL (≈ 183 µM) in the experiment with Bacillus subtilis; 200 µg/mL (≈ 367 µM) in the experiment on Vibrio cholerae; 125 µg/mL (≈ 229 µM) in the experiment with Clostridium tetani; 250 µg/mL (≈ 458 µM) in the experiment on Aspergillus fumigatus; 100 µg/mL (≈ 183 µM) in the experiment with Escherichia coli; 250 µg/mL (≈ 458 µM) with Streptococcus pneumoniae. The MIC in the experiment on Candida albicans is greater than 1000 µg/mL; in the experiment with Salmonella typhi it was 250 µg/mL (≈ 458 µM). Further, in experiment [1], the inhibition of growth at 250 µg/mL came to 10%. In addition, the Activity in experiment [2] turned out to be 16.4 equiv.

As for `CC1(C)CC(=O)C2=C(C1)N(c1ccc(F)c(F)c1)C(N)=C(C#N)C2c1cc2cc(Cl)ccc2nc1Oc1ccc(C#N)cc1` (stereo not given), the MIC with Bacillus subtilis was 200 µg/mL (≈ 329 µM); with Vibrio cholerae, 250 µg/mL (≈ 411 µM); in the experiment on Clostridium tetani, 125 µg/mL (≈ 206 µM); in the experiment with Aspergillus fumigatus, 500 µg/mL (≈ 822 µM); with Escherichia coli, 125 µg/mL (≈ 206 µM); in the experiment on Streptococcus pneumoniae it was 100 µg/mL (≈ 164 µM). Also, the MIC worked out at 500 µg/mL (≈ 822 µM) in the experiment on Candida albicans and 200 µg/mL (≈ 329 µM) with Salmonella typhi. Further, the inhibition of growth at 250 µg/mL in experiment [1] was determined as 84%. For the same molecule, the Activity in [2] was 3.36 equiv.

Regarding `CC1(C)CC(=O)C2=C(C1)N(c1ccc(F)c(F)c1)C(N)=C(C#N)C2c1cc2ccccc2nc1Oc1ccc(C#N)cc1` (stereo not given), the minimal inhibitory concentration (MIC) is 200 µg/mL (≈ 349 µM) with Bacillus subtilis; 100 µg/mL (≈ 174 µM) with Vibrio cholerae; 100 µg/mL (≈ 174 µM) in the experiment on Clostridium tetani; 500 µg/mL (≈ 872 µM) in the experiment on Aspergillus fumigatus; 125 µg/mL (≈ 218 µM) in the experiment on Escherichia coli; 200 µg/mL (≈ 349 µM) with Streptococcus pneumoniae. The MIC in the experiment with Candida albicans was determined as 500 µg/mL (≈ 872 µM); in the experiment with Salmonella typhi, 200 µg/mL (≈ 349 µM). For the same molecule, the inhibition of growth at 250 µg/mL in experiment [1] came to 64%. Further, the Activity in experiment [2] came out at 19.6 equiv.

For `COc1ccc2nc(Oc3ccc(C#N)cc3)c(C3C(C#N)=C(N)N(c4cccc(C(F)(F)F)c4)C4=C3C(=O)CC(C)(C)C4)cc2c1` (stereo not given), the MIC with Bacillus subtilis was 250 µg/mL (≈ 393 µM); in the experiment with Vibrio cholerae it was 250 µg/mL (≈ 393 µM); with Clostridium tetani it was 500 µg/mL (≈ 787 µM); with Aspergillus fumigatus, 500 µg/mL (≈ 787 µM); in the experiment on Escherichia coli, 125 µg/mL (≈ 197 µM); in the experiment on Streptococcus pneumoniae it was 200 µg/mL (≈ 315 µM). The MIC in the experiment on Candida albicans was found to be 1000 µg/mL (≈ 1570 µM); in the experiment with Salmonella typhi, 200 µg/mL (≈ 315 µM). Also, the inhibition of growth at 250 µg/mL in experiment [1] came to 62%. For the same molecule, the Activity in experiment [2] amounted to 14.3 equiv.

Take `N#CC1=C(N)N(c2cccc(C(F)(F)F)c2)C2=C(C(=O)CCC2)C1c1cc2ccccc2nc1Oc1ccc(C#N)cc1` (stereo not given): the MIC is 100 µg/mL (≈ 173 µM) in the experiment on Bacillus subtilis; 250 µg/mL (≈ 433 µM) in the experiment with Vibrio cholerae; 250 µg/mL (≈ 433 µM) in the experiment with Clostridium tetani; 1000 µg/mL (≈ 1730 µM) in the experiment on Aspergillus fumigatus; 200 µg/mL (≈ 346 µM) with Escherichia coli; 125 µg/mL (≈ 216 µM) in the experiment with Streptococcus pneumoniae. Moreover, the results for the MIC in the experiment with Candida albicans and in the experiment with Salmonella typhi were 1000 µg/mL (≈ 1730 µM) and 250 µg/mL (≈ 433 µM), respectively. Besides, the inhibition of growth at 250 µg/mL in experiment [1] was 52%. Moreover, the Activity in [2] was determined as 270 equiv.

`Cc1ccc2nc(Oc3ccc(C#N)cc3)c(C3C(C#N)=C(N)N(c4cccc(C(F)(F)F)c4)C4=C3C(=O)CCC4)cc2c1` (stereo not given): the MIC in the experiment on Bacillus subtilis was 200 µg/mL (≈ 338 µM); with Vibrio cholerae it was 100 µg/mL (≈ 169 µM); with Clostridium tetani it was 125 µg/mL (≈ 211 µM); in the experiment with Aspergillus fumigatus, greater than 1000 µg/mL; in the experiment with Escherichia coli, 250 µg/mL (≈ 423 µM); in the experiment with Streptococcus pneumoniae it was 250 µg/mL (≈ 423 µM). Also, the MIC in the experiment on Candida albicans and with Salmonella typhi was 250 µg/mL (≈ 423 µM) each time. For the same molecule, the inhibition of growth at 250 µg/mL in [1] was 38%. For the same molecule, in experiment [2], the Activity stood at 253 equiv.

For the molecule `CC1(C)CC(=O)C2=C(C1)N(c1cc(F)ccc1F)C(N)=C(C#N)C2c1cc2cc(Cl)ccc2nc1Oc1ccc(C#N)cc1` (stereo not given), the MIC in the experiment with Bacillus subtilis was 100 µg/mL (≈ 164 µM); with Vibrio cholerae, 250 µg/mL (≈ 411 µM); with Clostridium tetani, 125 µg/mL (≈ 206 µM); in the experiment with Aspergillus fumigatus, greater than 1000 µg/mL; in the experiment with Escherichia coli it was 250 µg/mL (≈ 411 µM); in the experiment with Streptococcus pneumoniae it was 250 µg/mL (≈ 411 µM). The results for the MIC in the experiment with Candida albicans and in the experiment with Salmonella typhi were 1000 µg/mL (≈ 1640 µM) and 125 µg/mL (≈ 206 µM), respectively. Besides, in experiment [1], the inhibition of growth at 250 µg/mL is 87%. For the same molecule, in experiment [2], the Activity is 2.17 equiv.

As to `COc1ccc2nc(Oc3ccc(C#N)cc3)c(C=O)cc2c1`, the MIC with Bacillus subtilis worked out at 250 µg/mL (≈ 822 µM); with Vibrio cholerae, 250 µg/mL (≈ 822 µM); with Clostridium tetani, 200 µg/mL (≈ 657 µM); in the experiment with Aspergillus fumigatus, 1000 µg/mL (≈ 3290 µM); in the experiment on Escherichia coli it was 250 µg/mL (≈ 822 µM); in the experiment with Streptococcus pneumoniae it was 200 µg/mL (≈ 657 µM). Besides, the MIC in the experiment with Candida albicans turned out to be 1000 µg/mL (≈ 3290 µM); with Salmonella typhi it was 100 µg/mL (≈ 329 µM). The inhibition of growth at 250 µg/mL in [1] amounted to 11%. Further, the Activity in experiment [2] was 47 equiv.

As to `Cc1ccc2nc(Oc3ccc(C#N)cc3)c(C=O)cc2c1`, the MIC in the experiment on Bacillus subtilis was 100 µg/mL (≈ 347 µM); with Vibrio cholerae, 125 µg/mL (≈ 434 µM); in the experiment on Clostridium tetani it was 100 µg/mL (≈ 347 µM); with Aspergillus fumigatus it was 250 µg/mL (≈ 867 µM); in the experiment with Escherichia coli, 62.5 µg/mL (≈ 217 µM); in the experiment with Streptococcus pneumoniae, 200 µg/mL (≈ 694 µM). For the same molecule, the values for the MIC in the experiment on Candida albicans and in the experiment with Salmonella typhi were greater than 1000 µg/mL and 125 µg/mL (≈ 434 µM), respectively. Also, the inhibition of growth at 250 µg/mL in experiment [1] was determined as 26%. Besides, the Activity in [2] was found to be 16 equiv.

One may read the MIC as the lowest concentration that inhibits growth of the organism.

For the origin of these results see ChEMBL document CHEMBL2375307, “Synthesis and identification of β-aryloxyquinoline based diversely fluorine substituted N-aryl quinolone derivatives as a new class of antimicrobial, antituberculosis and antioxidant agents” (Eur J Med Chem, 2013).
